Source: PubChem
Shown are actives, neighbours in structure and some others; about 2.7% of the full set was active somewhere.
bovine MsrA act: bovine MsrA enzyme activators, primary screen, biochemical, absorbance, HTS. activation, % at 10.6 µM. purified bovine MsrA, absorbance read-out. AID 602163, 2012. hit rate 0.3% among 360,000; in the data active means activation above about 7.5%
sPLA2-III inh: human group III sPLA2 inhibitors, primary screen, biochemical, QFRET, BODIPY PC-A2 liposome substrate | QFRET BODIPY PC-A2 liposome hydrolysis, fluorescence | hit rate 0.56% among 370,000 | Group 3 secretory phospholipase A2 (Homo sapiens), Q9NZ20 | AID 743126, 2013 | inhibition, % at 12.2 µM;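 active means inhibition above mean plus 3 SD of compounds lying within the high and low control bounds, cut at about 19% in these data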
NR1D1 modulator: modulators of Rev-erb alpha DNA binding, primary screen, biochemical, FITC-DNA, fluorescence polarization, uHTS; Rev-erbα–FITC-DNA binding, 90 min; activity, % at 10 µM; hit rate 0.79% among 370,000; AID 1259318, 2017;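 active means activity above about 14%, limit read from the data; passing the limit was not always enough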
Target sequence (P20393 whole entry, looked up): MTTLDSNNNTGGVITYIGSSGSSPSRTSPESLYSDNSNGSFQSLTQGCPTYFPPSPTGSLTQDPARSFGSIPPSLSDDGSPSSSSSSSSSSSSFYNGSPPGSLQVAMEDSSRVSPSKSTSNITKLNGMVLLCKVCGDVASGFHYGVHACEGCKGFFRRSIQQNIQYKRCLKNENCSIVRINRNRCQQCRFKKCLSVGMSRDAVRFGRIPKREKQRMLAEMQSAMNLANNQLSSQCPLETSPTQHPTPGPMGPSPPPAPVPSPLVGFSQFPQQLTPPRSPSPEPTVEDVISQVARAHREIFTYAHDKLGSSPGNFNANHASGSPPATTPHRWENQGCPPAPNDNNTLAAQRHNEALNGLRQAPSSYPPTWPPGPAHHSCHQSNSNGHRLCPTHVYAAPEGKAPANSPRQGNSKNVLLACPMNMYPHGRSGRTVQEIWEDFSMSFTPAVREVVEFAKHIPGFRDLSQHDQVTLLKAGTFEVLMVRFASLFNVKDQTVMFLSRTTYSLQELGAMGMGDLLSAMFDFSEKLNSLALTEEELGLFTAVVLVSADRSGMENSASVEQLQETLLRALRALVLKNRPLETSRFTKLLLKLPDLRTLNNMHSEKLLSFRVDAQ
MsrA inhibitor: bovine MsrA enzyme inhibitors, primary screen, biochemical, absorbance, HTS; hit rate 0.75% among 360,000; inhibition, % at 15.5 µM; purified bovine MsrA, absorbance read-out; AID 651718, 2012; Methionine sulfoxide reductase A (Bos taurus); in the data active means inhibition above about 4.5%
ASAP1 inh: inhibitors of human ASAP1 ArfGAP activity, primary screen, biochemical, fluorescence polarization. Arf-GAP with SH3 domain, ANK repeat and PH domain-containing protein 1 (Homo sapiens), …. hit rate 0.19% among 360,000. ASAP1-stimulated ARF1 GTP hydrolysis, GDP FP detection. inhibition, % at 16.5 µM; in the data active means inhibition above about 25%
ARFGAP1 inh: inhibitors of rat ARFGAP1 GAP activity, primary screen, biochemical, fluorescence polarization, GDP tracer. hit rate 0.26% among 360,000. Arfgap1-stimulated ARF1 GTP hydrolysis, GDP FP detection. inhibition, % at 16.5 µM. AID 651572, 2012. ADP-ribosylation factor GTPase-activating protein 1 (Rattus norvegicus), Q62848;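 active means inhibition above a per-plate limit, mean inhibition of low control wells plus 3 SD, cut at about 25% in these data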
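Assay system: purified rat His6-Arfgap1 residues 1-136 (GAP domain); Reagent: human Δ17 ARF1 bound to GTP; Dosing: 16.5 µM single point, 1.26% DMSO; Times: GTP hydrolysis reaction 2 h at 25 °C; Signal: FP, GDP Alexa 633 tracer displaced from anti-GDP antibody, 620/688 nm; Measure: % inhibition from polarization.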
MsrA activ conf: bovine MsrA activators, retest, confirmation, biochemical, absorbance, HTS | activation, % at 10.6 µM | purified bovine MsrA, absorbance read-out | hit rate 12% among 1,000 | shares compounds with bovine MsrA act; in the data active means activation above about 4%;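 further: enzyme coupled to thioredoxin and thioredoxin reductase with NADPH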
Hits are given with their value; – = inactive; · = not tested or not shown.

SMILES	bovine MsrA act	sPLA2-III inh	NR1D1 modulator	MsrA inhibitor	ASAP1 inh	ARFGAP1 inh	MsrA activ conf
CCN(CC)C(=O)C1=C(C)N(CCCOC)C(=O)C(CC(=O)NCc2ccco2)C1 (centres undefined)	–	–	–	–	–	–	·
c1ccc(CNC2CCC23CCC(c2ccccc2)CC3)cc1 (centres undefined)	·	–	–	·	·	·	·
NC(=O)CSc1nnc(-c2ccccn2)n1Cc1ccco1	9.0	–	–	–	–	–	–
NC(=Nc1cccc(F)c1)NC(=O)OCc1ccccc1	·	–	–	·	·	·	·
COc1nccc(C(F)(F)F)c1C(=O)NC(=O)Nc1ccccc1	9.5	–	–	–	–	–	–
Cc1ccc(OCC(=O)NNC(=O)C2CCN(c3ncnc4sc(C)c(C)c34)CC2)cc1	–	–	–	–	–	–	·
Cc1cc(Cl)cc2sc(=S)[nH]c12	8.2	–	–	–	–	–	–
Cc1ccc(N2C(=O)CC(N3CCN(c4ccc(F)cc4)CC3)C2=O)c(C)c1 (centres undefined)	–	–	–	–	–	–	·
CC(=O)Nc1ccc(C(=O)OCC(=O)c2cccc([N+](=O)[O-])c2)cc1	8.4	–	–	–	–	–	–
O=C(N=Nc1c(O)[nH]c2ccc(F)cc12)c1ccc(NS(=O)(=O)c2cccs2)cc1	–	–	–	–	–	–	·
CCOC(=O)c1csc(NC(=O)C2CCCN(S(=O)(=O)c3cccs3)C2)n1 (centres undefined)	·	–	–	·	·	·	·
O=C(CN1C(=O)c2ccccc2C1=O)NCCc1c[nH]c2ccc(Cl)cc12	–	–	–	–	–	–	·
CO/N=C(/C(=O)N[C@H]1C(=O)N2C(C(=O)OC(C)OC(C)=O)=C(COC(N)=O)CSC12)c1ccco1 (some centres undefined)	·	·	–	·	·	·	·
Cc1ccc(/C=C2\SC(N)=NC2=O)s1	–	–	–	–	–	–	·
C[C@]12c3[nH]c4cc(-c5ccco5)ccc4c3CCN1C(=O)[C@@H](CC(=O)NCCC1=CCCCC1)C[C@@H]2C(=O)N1CCCCC1	8.3	–	–	–	–	–	–
C#CCN1C=C(C(=O)OCC)C(C)N(Cc2ccccc2I)S1(=O)=O (centres undefined)	11.8	–	–	–	–	–	–
COCCNC(=O)c1ccc2c(c1)S(=O)(=O)c1cc(Cl)ccc1C2=O	–	–	–	–	–	–	·
COc1cccc(COc2ccccc2C2Nc3ccc(Br)cc3C(=O)N2NC(=O)c2ccncc2)c1 (centres undefined)	18	–	–	–	–	–	–
Cc1ccc(NC(=O)c2cc(=O)[nH]c3ccc(S(=O)(=O)N4CCOCC4)cc23)cc1	–	–	–	–	–	–	·
CC(=O)O[C@]1(C(C)=O)CCC2C3C[C@H](C)C4=CC(=O)CC[C@]4(C)C3CC[C@@]21C (some centres undefined)	·	·	–	·	·	·	·
C[C@@H]1CCN(C2CC2)S(=O)(=O)c2c(cccc2N2CC[C@H](O)C2)O1	·	–	–	·	·	·	·
CC(C)c1ncc(C(O)c2cccc3ccccc23)n1C (centres undefined)	13.4	–	–	–	–	–	–
CC(OC(=O)CNC(=O)C12CC3CC(CC(C3)C1)C2)C(=O)Nc1ccc(S(N)(=O)=O)cc1 (centres undefined)	9.1	–	–	–	–	–	–
Cc1nc(NC2CCCC2)c2nnn(Cc3ccccc3)c2n1	·	–	–	·	·	·	·
CC(C)(C)N(Cc1cn(CC2CCCCC2)nn1)S(=O)(=O)c1ccccc1Br	·	–	–	·	·	·	·
SMILES	bovine MsrA act	sPLA2-III inh	NR1D1 modulator	MsrA inhibitor	ASAP1 inh	ARFGAP1 inh	MsrA activ conf
COC(=O)C1CN(Cc2cn(Cc3ccc(OC)cc3)nn2)CCS(=O)(=O)N1Cc1ccc(OC)cc1 (centres undefined)	·	–	–	·	·	·	·
COc1cc([N+](=O)[O-])ccc1NC(=O)NCC1CCN(Cc2ccc(Cl)cc2)CC1	22	–	–	–	–	–	–
O=C(CN1CCCCC1)Nc1cccc(Br)c1	7.8	–	–	–	–	–	–
CCOC(=O)Cn1cc(CN2C(C(=O)OC)CN(Cc3ccccc3)CCS2(=O)=O)nn1 (centres undefined)	·	–	–	·	·	·	·
COc1ccc(CNCCNC(=O)c2cccs2)c(OC)c1OC	18	–	–	–	–	–	–
Cc1ccc(S(=O)(=O)N(CC(=O)Nc2ccccc2C(=O)O)c2ccccc2)cc1	7.8	–	–	–	–	–	–
S=c1[nH]nc(-c2cccnc2)n1/N=C/c1cccs1	10.1	–	–	–	–	–	–
COc1cc(CNn2c(C)n[nH]c2=S)cc(Br)c1OCC(=O)NC(C)(C)C	–	–	–	–	–	–	·
CCOC(=O)C1=C(C)N(C)C(=O)NC1c1c(C)nn(-c2ccc(C)cc2)c1Cl (centres undefined)	13	–	–	–	–	–	–
Cc1cc(C)cc(NC(=O)C2(c3cccs3)CCOCC2)c1	–	–	–	–	–	–	·
COC(=O)c1ccc(C(c2c(C)[nH][nH]c2=O)c2c(C)[nH][nH]c2=O)cc1	–	–	–	–	–	–	·
Cc1noc(C)c1NC(=O)N(C)C[C@H]1Oc2ccc(NC(=O)Nc3ccc(C(F)(F)F)cc3)cc2C(=O)N([C@H](C)CO)C[C@@H]1C	19.3	–	–	–	–	–	–
Cc1c(NC(=O)C(C)N2C(=O)C3CCCCC3C2=O)c(=O)n(-c2ccccc2)n1C (centres undefined)	10	–	–	–	–	–	–
Cc1cc(OCC(C)CN2CCC(C(O)(c3ccccc3)c3ccccc3)CC2)ccc1Br (centres undefined)	·	–	–	·	·	·	·
CC1CCCN(C(=O)COC(=O)/C=C/c2ccc(C(F)(F)F)cc2)C1 (centres undefined)	8.7	–	–	–	–	–	–
O=c1c2ccc(F)cc2sn1-c1ccccc1	12.9	–	–	–	–	–	8.0
O=C1C(Cl)=C(NCc2cccnc2)C(=O)c2ccccc21	12	–	–	–	–	–	6.1
O=C(COC(=O)CCCNC(=O)c1ccc(Cl)cc1)NC1CC1	7.9	–	–	–	–	–	–
CC(=O)CSc1ncnc2c1oc1ccccc12	–	–	–	–	–	–	·
CCCCCC(=O)NNC(=S)NC(=O)c1cccc([N+](=O)[O-])c1	8.9	–	–	–	–	–	–
CCOC(=O)c1sc(=S)n(-c2ccccc2OC)c1N	8.4	–	–	–	–	–	–
Cc1ccc(-n2sc3ccccc3c2=O)cc1	12.8	–	–	–	–	–	–
